Experimental data published in ChEMBL document CHEMBL2311473, “Characterization of antimicrobial, cytotoxic, and antiendotoxin properties of short peptides with different hydrophobic amino acids at "a" and "d" positions of a heptad repeat sequence” (J Med Chem, 2013).
In brackets after ≈: the same amount, converted by molar mass. Activity calls are given as the source filed them. The rule behind the calls is not given here.

Experiments:
[1] = system: Trichophyton mentagrophytes; assay: Antifungal activity against Trichophyton mentagrophytes after 96 hrs by NCCLS microbroth dilution method; type: functional
Outline: (§1)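 Microbroth dilution in MOPS-buffered RPMI 1640 following NCCLS guidelines. Inoculum 1−5 × 10^3 cells/mL, peptide range 50−0.36 (mass/mL). Plates held in a moist chamber at 35 °C and A492 read after 48 h (Candida spp.), 72 h (A. fumigatus, S. schenckii, C. neoformans) or 96 h (T. mentagrophytes). MIC taken as 90% growth inhibition versus growth control.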

[2] = system: RAW264.7; assay: Antiinflammatory activity in mouse RAW264.7 cells assessed as inhibition of LPS-induced TNFalpha secretion at 1.5 to 4.5 uM after 12 hrs by ELISA; type: functional, cell-based
Outline: (§2)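 RAW 264.7 cells treated with LPS alone or LPS plus peptide. TNF-α and IL-6 measured by ELISA in culture supernatant and expressed as percentage inhibition of LPS-induced secretion. Mean of three independent experiments, SD shown.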

[3] = system: RAW264.7; assay: Antiinflammatory activity in mouse RAW264.7 cells assessed as downregulation of LPS-induced iNOS2 expression at 4.5 uM after 24 hrs by Western blotting analysis; type: functional, cell-based
Outline: (§3)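 RAW 264.7 cells (~2 × 10^5) stimulated with LPS 1 μg/mL plus peptide 4.5 μM for 24 h. Cells washed in ice-cold PBS and lysed in Laemmli buffer. SDS-PAGE (8% gel iNOS-2, 12% TNF-α), nitrocellulose transfer, alkaline phosphatase secondary with NBT/BCIP. Band densities normalized to β-actin. LPS-only and untreated cells served as controls.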

[4] = system: Bacillus subtilis; assay: Antibacterial activity against Bacillus subtilis ATCC 6633 after 18 hrs by broth dilution method; type: functional; details: ATCC 6633, 18 h
Outline: (§4)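 Bacteria grown aerobically at 37 °C in Mueller-Hinton broth to mid-log phase (OD600), diluted to ~10^6 cfu/mL, then mixed 1:1 with 2-fold serial peptide dilutions in water. Incubation ~18 h at 37 °C before MIC read-out (μM).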

[5] = system: Cryptococcus neoformans; assay: Antifungal activity against Cryptococcus neoformans after 72 hrs by NCCLS microbroth dilution method; type: functional; outline: as §1
[6] = Induction of dissipation of diffusion potential in PE/PG lipid vesicles by fluorescence assay; type: physicochemical
Outline: (§5)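 SUVs of PC/Chol (8:1 w/w) or PE/PG (7:3 w/w) treated with peptide. Dissipation of diffusion potential taken as percentage fluorescence recovery ~5 min after peptide addition, with valinomycin used for reference levels. Plotted against peptide/lipid molar ratio.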

[7] = system: Lipopolysaccharide (LPS); assay: Binding affinity to LPS assessed as inhibition of LPS-induced LAL enzyme activation at 18 uM after 30 mins by spectrophotometric analysis
Outline: (§6)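 Chromogenic limulus amoebocyte lysate endotoxin kit. Peptide binding to LPS estimated from inhibition of LPS-induced LAL enzyme activation, i.e. reduced substrate colour, and reported as percentage LPS binding.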

[8] = system: Candida parapsilosis; assay: Antifungal activity against Candida parapsilosis ATCC 22019 after 48 hrs by NCCLS microbroth dilution method; type: functional; details: Lodderomyces parapsilosis, ATCC 22019, 48 h; outline: as §1
[9] = Binding affinity to PE/PG lipid vesicles assessed as decrease in decrease in acrylamide-induced tryptophan fluorescence quenching at 1 uM; type: physicochemical
Outline: (§7)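 Acrylamide quencher added in aliquots from 3.0 M stock to peptide with PC/Chol (8:1) or PE/PG (7:3) SUVs, peptide/lipid 1:100. Trp excited at 295 nm. Values corrected for dilution and vesicle-blank scatter, then fitted to Stern–Volmer F0/F = 1 + KSV[Q].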

[10] = system: Pseudomonas aeruginosa; assay: Antibacterial activity against Pseudomonas aeruginosa ATCC BAA-427 after 18 hrs by broth dilution method; type: functional; details: ATCC BAA-427, 18 h; outline: as §4
[11] = system: Klebsiella pneumoniae; assay: Antibacterial activity against Klebsiella pneumoniae ATCC 27736 after 18 hrs by broth dilution method; type: functional; details: ATCC 27736, 18 h; outline: as §4
[12] = Cytotoxicity against human RBC assessed as induction of membrane depolarization at up to 16 uM by DiSC3(5) staining-based fluorescence assay; type: cell-based; details: erythrocyte
Outline: (§8)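 Membrane potential dye diS-C3-5 preincubated 1 h with hRBC or S. aureus suspensions; I0 is steady-state fluorescence after this incubation. Peptide then added at varying concentrations. Depolarization expressed as percentage fluorescence recovery (Ft) versus peptide concentration.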

[13] = Binding affinity to PE/PG lipid vesicles assessed as induction of large blue shift at 1 uM by fluorescence assay; type: physicochemical
[14] = system: Candida albicans; assay: Antifungal activity against Candida albicans after 48 hrs by NCCLS microbroth dilution method; type: functional; outline: as §1
[15] = system: Lipopolysaccharide (LPS); assay: Binding affinity to LPS assessed as increase in helical structure at 36 uM by circular dichroism analysis
Outline: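 CD spectra of peptides (36 μM) recorded alone and with LPS at 3.8 and 6.25 μM.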

[16] = system: Staphylococcus aureus; assay: Antibacterial activity against Staphylococcus aureus ATCC 9144 after 18 hrs by broth dilution method; type: functional; details: ATCC 9144, 18 h; outline: as §4
[17] = Binding affinity to PC/Chol lipid vesicles assessed as decrease in acrylamide-induced tryptophan fluorescence quenching at 1 uM; type: physicochemical; outline: as §7
[18] = system: RAW264.7; assay: Antiinflammatory activity in mouse RAW264.7 cells assessed as inhibition of LPS-induced IL6 secretion at 1.5 to 4.5 uM after 12 hrs by ELISA; type: functional, cell-based; outline: as §2
[19] = system: Staphylococcus epidermidis; assay: Antibacterial activity against Staphylococcus epidermidis NRRL B-4268 after 18 hrs by broth dilution method; type: functional; details: NRRL B-4268, 18 h; outline: as §4
[20] = Drug uptake in human RBC assessed as membrane localization at 9 uM after 10 to 30 mins by confocal microscopic analysis; type: ADME; details: erythrocyte
Outline: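 Fresh hRBCs (3% in PBS) incubated with NBD-labeled peptide (~9.0 μM) for 10–30 min at 37 °C. Washed, fixed in 2% paraformaldehyde 10 min, and imaged by confocal microscopy at constant photomultiplier setting.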

[21] = system: Sporothrix schenckii; assay: Antifungal activity against Sporothrix schenckii after 72 hrs by NCCLS microbroth dilution method; type: functional; outline: as §1
[22] = Cytotoxicity against human RBC assessed as hemolysis at 60 uM; type: cell-based, Erythrocyte; details: red blood cells (RBC), read-out: Activity
Outline: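 hRBCs in PBS exposed to peptide. Hemoglobin release read as supernatant absorbance at 540 nm. Hemolysis % = (Asample − Ablank)/(Atriton − Ablank) × 100, with PBS blank and 0.2% Triton X-100 (final) as 100% reference.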

[23] = Induction of dissipation of diffusion potential in PC/Chol lipid vesicles by fluorescence assay; type: physicochemical; outline: as §5
[24] = system: Staphylococcus aureus; assay: Bactericidal activity against Staphylococcus aureus ATCC 9144 assessed as induction of membrane depolarization at up to 7 uM by DiSC3(5) staining-based fluorescence assay; type: functional, organism-based; outline: as §8
[25] = system: Escherichia coli; assay: Drug uptake in Escherichia coli ATCC 10536 assessed as membrane localization at 3 uM after 30 mins by confocal microscopic analysis; type: ADME, organism-based; details: in vivo, 0.5 h
Outline: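 E. coli (~10^6 CFU/mL) in LB incubated with fluorescent-labeled peptide (~3.0 μM) for half an hour. Cells centrifuged, washed and imaged by confocal microscopy (DIC and fluorescence).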

[26] = system: Aspergillus fumigatus; assay: Antifungal activity against Aspergillus fumigatus after 72 hrs by NCCLS microbroth dilution method; type: functional; outline: as §1
[27] = system: Escherichia coli; assay: Bactericidal activity against Escherichia coli ATCC 10536 assessed as induction of membrane damage at 5 uM after 30 mins by propidium iodide staining-based flow cytometric analysis; type: functional, organism-based
Outline: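 Mid-log E. coli incubated with peptide (~5.0 μM) 30 min at 37 °C with shaking. Cells washed twice in PBS, stained with propidium iodide 30 min at 4 °C, washed and resuspended. 10000 events per sample by flow cytometry, compared with peptide-free control.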

[28] = system: Escherichia coli; assay: Antibacterial activity against Escherichia coli ATCC 10536 after 18 hrs by broth dilution method; type: functional; details: ATCC 10536, 18 h; outline: as §4
[29] = system: Lipopolysaccharide (LPS); assay: Binding affinity to LPS assessed as inhibition of LPS-induced LAL enzyme activation at 4.5 uM after 30 mins by spectrophotometric analysis; outline: as §6
[30] = system: RAW264.7; assay: Antiinflammatory activity in mouse RAW264.7 cells assessed as downregulation of LPS-induced TNFalpha expression at 4.5 uM after 24 hrs by Western blotting analysis; type: functional, cell-based; outline: as §3
[31] = system: NIH3T3; assay: Cytotoxicity against mouse 3T3 cells assessed as cell viability up to 25 uM by MTT assay; type: cell-based
Outline: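 Murine 3T3 fibroblasts, grown in DMEM/IMDM with 10% FCS at 37 °C, 5% CO2, seeded at 10000 cells/well. Viability after peptide exposure measured by MTT (mitochondrial dehydrogenase) across a dose range.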

[32] = Binding affinity to PC/Chol lipid vesicles assessed as induction of large blue shift at 1 uM by fluorescence assay; type: physicochemical
[33] = system: RAW264.7; assay: Antiinflammatory activity in mouse RAW264.7 cells assessed as inhibition of LPS-induced NO production at 6 uM by Griess method; type: functional; parameters: scale not given: the % may be the effect or the level left
Outline: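 RAW 264.7 cells plated at 5 × 10^5/well and exposed to LPS (E. coli 0111:B4, 1 μg/mL) together with peptide at varying doses. Cells with and without LPS served as maximum and basal NO controls. Nitrite in the supernatant measured by Griess reagent at 548 nm against a sodium nitrite standard curve, and percent inhibition of NO calculated.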

[34] = Cytotoxicity against human RBC assessed as induction of membrane damage at 25 uM after 5 mins by annexin V-FITC staining-based FACS flow cytometric analysis; type: cell-based; details: erythrocyte
Outline: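 hRBCs (~3.0 × 10^7 cells/mL) treated with peptide (~25.0 μM) for 5 min at room temperature. Stained with FITC-annexin V and analysed by flow cytometry, 10000 events, compared with untreated control.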

[35] = system: Lipopolysaccharide (LPS); assay: Binding affinity to FITC-tagged LPS assessed as induction of disintegration up to 40 uM by […]; details: in the assay text read “fluorescence dequenching” for “circular dichroism”
Outline: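 FITC-LPS (0.5 μg/mL) titrated with increasing peptide concentrations. Disaggregation read as dequenching, i.e. rise in FITC fluorescence, monitored after each addition until emission reached equilibrium.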

[36] = system: Lipopolysaccharide (LPS); assay: Binding affinity to LPS assessed as inhibition of LPS-induced LAL enzyme activation at 9 uM after 30 mins by spectrophotometric analysis; outline: as §6
[37] = system: Staphylococcus aureus; assay: Antibacterial activity against methicillin-resistant Staphylococcus aureus after 18 hrs by broth dilution method; type: functional; outline: as §4

## C[C@H](N)C(=O)O [ALANINE]
[1]
  MIC: > 25 µM
[2]
  inhibition: Active
[3]
  Activity: Active
[4]
  MIC: 20 µM (≈ 1.78 µg/mL)
[5]
  MIC: > 25 µM
[6]
  Activity: Active
[7]
  inhibition: 10%
[8]
  MIC: 25 µM (≈ 2.23 µg/mL)
[9]
  Activity: Active
[10]
  MIC: 6.25 µM (≈ 0.557 µg/mL)
[11]
  MIC: 25 µM (≈ 2.23 µg/mL)
[12]
  Activity: Non-toxic
[13]
  Activity: Active
[14]
  MIC: > 25 µM
[15]
  Activity: Active
[16]
  MIC: 6.25 µM (≈ 0.557 µg/mL)
[17]
  Activity: Not Active
[18]
  inhibition: Active
[19]
  MIC: 8 µM (≈ 0.713 µg/mL)
[20]
  Drug uptake: Not Active
[21]
  MIC: 25 µM (≈ 2.23 µg/mL)
[22]
  hemolysis at 60 µM: 1%
[23]
  Activity: Active
[24]
  Activity: Active
[25]
  Drug uptake: Active
[26]
  MIC: > 25 µM
[27]
  Activity: Active
[28]
  MIC: 4.5 µM (≈ 0.401 µg/mL)
[29]
  inhibition: 3%
[30]
  Activity: Active
[31]
  Activity: Toxic
[32]
  Activity: Not Active
[33]
  Activity: 13%
[34]
  Activity: Non-toxic
[35]
  Activity: Active
[36]
  inhibition: 7%
[37]
  MIC: > 25 µM
